PostGolgi yeast – growth inhibition of a yeast mutant, post-Golgi transport screen; post-Golgi transport phenotypic cell assay; inhibition, % at 10 µM; hit rate 0.9% among 98,000;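 note: yeast cells grown in 1536-well plates; yeast grown about 18 h at 30C before absorbance read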
E coli WT exp – blocks growth of wild type E. coli BW25113; growth inhibition, % at 100 µM; OD600 absorbance; hit rate 0.15% among 98,000;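 active = growth inhibition above about 50% at one test dose, limit read from the data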;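 note: growth measured after 20 h incubation at 37 °C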
Cav32 inh – blocks human Cav3.2 T-type calcium channel | hit rate 4% among 100,000 | B-score at 10 µM | Cav3.2-expressing cells, Fluo-4 calcium fluorescence FDSS; stronger effect = lower value;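 active = single-dose well whose peak fluorescence ratio is a statistical outlier from its plate by either plate-standardised score or position-corrected B-score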
Target sequence (O95180 whole entry, looked up): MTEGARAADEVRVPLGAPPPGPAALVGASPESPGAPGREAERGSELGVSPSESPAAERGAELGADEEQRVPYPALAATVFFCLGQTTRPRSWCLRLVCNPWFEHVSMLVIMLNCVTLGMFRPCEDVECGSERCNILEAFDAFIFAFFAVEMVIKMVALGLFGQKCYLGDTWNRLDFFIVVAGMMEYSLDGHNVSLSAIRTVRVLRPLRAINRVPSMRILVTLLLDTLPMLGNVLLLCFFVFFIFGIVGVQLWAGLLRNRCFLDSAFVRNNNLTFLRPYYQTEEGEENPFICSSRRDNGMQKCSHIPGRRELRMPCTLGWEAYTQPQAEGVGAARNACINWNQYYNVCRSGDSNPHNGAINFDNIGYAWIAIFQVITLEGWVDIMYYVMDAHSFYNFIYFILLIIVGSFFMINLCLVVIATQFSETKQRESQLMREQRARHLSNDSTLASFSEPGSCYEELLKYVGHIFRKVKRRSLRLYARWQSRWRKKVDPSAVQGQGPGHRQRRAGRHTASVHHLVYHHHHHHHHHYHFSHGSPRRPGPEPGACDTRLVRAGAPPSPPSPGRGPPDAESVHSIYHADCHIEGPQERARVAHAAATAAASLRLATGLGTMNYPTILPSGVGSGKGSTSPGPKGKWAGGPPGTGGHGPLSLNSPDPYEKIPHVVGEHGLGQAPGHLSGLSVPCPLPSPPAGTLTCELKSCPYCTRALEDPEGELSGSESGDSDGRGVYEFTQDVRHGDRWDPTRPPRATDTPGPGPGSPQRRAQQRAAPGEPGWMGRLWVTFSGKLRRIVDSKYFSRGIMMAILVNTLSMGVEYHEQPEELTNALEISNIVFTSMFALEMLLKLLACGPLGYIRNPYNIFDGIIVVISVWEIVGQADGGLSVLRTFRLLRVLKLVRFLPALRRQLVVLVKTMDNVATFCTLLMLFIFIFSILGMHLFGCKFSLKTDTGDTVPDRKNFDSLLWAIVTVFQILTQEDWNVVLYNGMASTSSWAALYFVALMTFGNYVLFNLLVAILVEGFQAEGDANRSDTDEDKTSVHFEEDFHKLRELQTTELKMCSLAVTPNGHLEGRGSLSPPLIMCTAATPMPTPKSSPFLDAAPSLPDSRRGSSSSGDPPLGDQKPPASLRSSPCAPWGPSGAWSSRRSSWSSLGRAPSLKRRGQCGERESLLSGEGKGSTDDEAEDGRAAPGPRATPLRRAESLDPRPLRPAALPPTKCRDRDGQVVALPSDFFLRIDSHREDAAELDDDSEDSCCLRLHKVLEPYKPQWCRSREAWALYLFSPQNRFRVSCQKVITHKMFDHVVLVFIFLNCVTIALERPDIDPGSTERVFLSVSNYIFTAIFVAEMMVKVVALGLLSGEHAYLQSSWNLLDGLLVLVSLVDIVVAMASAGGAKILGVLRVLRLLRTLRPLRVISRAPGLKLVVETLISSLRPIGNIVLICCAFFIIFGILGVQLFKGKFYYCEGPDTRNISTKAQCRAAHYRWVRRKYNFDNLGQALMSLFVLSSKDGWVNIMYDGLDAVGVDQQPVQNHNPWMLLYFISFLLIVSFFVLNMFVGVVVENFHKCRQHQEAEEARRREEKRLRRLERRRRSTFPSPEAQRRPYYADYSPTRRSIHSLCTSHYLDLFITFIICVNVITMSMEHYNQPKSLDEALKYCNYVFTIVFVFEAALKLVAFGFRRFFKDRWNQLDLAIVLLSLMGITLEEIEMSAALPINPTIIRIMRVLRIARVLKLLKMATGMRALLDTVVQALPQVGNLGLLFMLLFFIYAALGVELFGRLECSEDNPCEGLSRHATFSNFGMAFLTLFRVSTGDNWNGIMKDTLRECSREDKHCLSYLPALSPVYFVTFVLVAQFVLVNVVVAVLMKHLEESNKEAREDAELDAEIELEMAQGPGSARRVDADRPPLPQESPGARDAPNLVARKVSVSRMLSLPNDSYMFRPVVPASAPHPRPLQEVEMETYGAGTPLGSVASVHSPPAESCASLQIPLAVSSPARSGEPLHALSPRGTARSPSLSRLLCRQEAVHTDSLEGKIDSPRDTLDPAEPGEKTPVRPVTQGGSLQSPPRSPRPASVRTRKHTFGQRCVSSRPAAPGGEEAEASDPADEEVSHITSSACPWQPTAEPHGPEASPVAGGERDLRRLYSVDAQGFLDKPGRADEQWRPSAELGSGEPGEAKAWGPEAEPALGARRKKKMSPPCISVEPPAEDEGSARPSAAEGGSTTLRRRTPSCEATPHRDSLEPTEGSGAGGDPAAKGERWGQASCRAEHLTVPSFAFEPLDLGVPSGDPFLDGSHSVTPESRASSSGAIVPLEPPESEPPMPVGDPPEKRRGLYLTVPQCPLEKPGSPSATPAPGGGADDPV
PostGolgi ctrl – growth of the yeast control strain, post-Golgi counter-screen | efflux-deficient yeast background strain, growth absorbance A615, 16 h | inhibition, % at 10 µM | hit rate 5% among 98,000 | AID 738
tolC growth inh – growth inhibitors of E. coli BW25113 tolC mutant; AID 573; hit rate 2.2% among 65,000; OD615; growth inhibition, % at 10 µM (by protocol);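 active = growth inhibition at or above a cutoff equal to the mean over every tested compound plus 3 SD, cut at about 60% in these data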;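 note: growth measured after 20 h incubation at 37 °C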
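Signal: optical density read at 615 nm; Assay system: E. coli ΔtolC::kan strain BW25113; Times: 20 h incubation with compound, 37 °C; Dosing: 10 µM final, single dose.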
* = called active by the depositor; . = not tested or not shown. In the library only some 8.4% were active in any assay of this set; here they are far more common. Cut-off read from the data, not from the text of the source, unless noted: active = inhibition above about 30%; inactive = the rest.

SMILES | PostGolgi yeast | E coli WT exp | Cav32 inh | PostGolgi ctrl | tolC growth inh
Cc1cc(C)nc(N/N=C/C(Cl)=C/c2ccccc2)n1 | 31* | -3 | 0.44 | -1 | .
Cc1cc(NC(=O)CCC(=O)N(CCC(C)C)CC(=O)NCC2CCCO2)no1 (configuration not stated) | 0 | 11 | 1.4 | 38* | -7
CCn1cc(C(=O)NC2CCCC2)c(=O)c2cc(S(=O)(=O)N3CCOCC3)ccc21 | . | . | . | . | 4
c1coc(CNc2nc(N3CCCCC3)nc3ccccc23)c1 | 40* | 31 | -4.3* | 8 | 71*
COC(=O)c1ccc(Cl)c(NC(=O)CSc2ncn[nH]2)c1 | -3 | -8 | -1.2 | 31* | 8
CCOc1ccccc1NC(=O)c1ccc(Cl)c(NC(=O)CC(c2ccccc2)c2ccccc2)c1 | -16 | -12 | -2.8 | 2 | .
CCOC(=O)N1CCC(Nc2c(NCCCOC)c(=O)c2=O)CC1 | 9 | 5 | 0.57 | 47* | -12
Cc1sc2nc(CSc3nnc(Cc4cccs4)n3C3CCCCC3)[nH]c(=O)c2c1C | 7 | 3 | -4.3 | -4 | 38
CC(C)(C)n1nnnc1C(c1cccnc1)N(Cc1ccccc1)Cc1ccco1 (configuration not stated) | -1 | -8 | . | 28 | .
CCCNC(=O)CN(C)S(=O)(=O)c1c(C)cc(C)cc1C | . | . | 1.4 | . | .
NC(=O)c1oc2ccccc2c1NC(=O)c1nc2ccccc2s1 | -4 | -4 | -0.25 | 2 | -9
COc1ccc(S(=O)(=O)N2CCOCC2)c(Cl)c1Cl | -1 | 2 | -0.16 | 30* | 3
CCN(CC)C(=O)CSc1nc2c(sc(=S)n2-c2ccccc2)c(=O)n1Cc1ccco1 | 5 | -17 | -6.6* | 9 | .
CN(C)c1nc(NCc2ccccc2)nc(SCC(=O)Nc2ccc(Cl)c(Cl)c2)n1 | 0 | -13 | -4.1* | 14 | .
Cc1nc2ncnn2c(C)c1CCC(=O)N1CCOCC1 | 2 | 3 | -0.4 | -12 | -14
Cc1cc(C)n2nc(CC(=O)NC3CCCCCC3)nc2n1 | -7 | 10 | 0.79 | -7 | -12
Cc1cc(S(=O)(=O)Nc2ccc(N(C)C)cc2)c(C)s1 | 20 | -2 | -0.61 | 48* | .
CC1(C)CC2CC(C)(CN2C(=O)c2cccs2)C1 (configuration not stated) | -2 | 0 | -0.083 | 6 | 10
Cc1nn(-c2cc(N3CCCC3)ccc2[N+](=O)[O-])c(=O)c2ccccc12 | -5 | -1 | 0.61 | -2 | .
O=C(Nc1ccc(-c2noc(CCc3ccccc3)n2)cc1)c1ccco1 | -7 | -5 | -0.0075 | 13 | -2
Clc1ccccc1CN(Cc1ccco1)Cc1nnnn1C1CCCC1 | . | . | -4.3 | . | .
Cc1cc(NC(=O)CSc2c(C)[nH]c3ccccc23)no1 | -17 | -3 | -5.6* | 30* | 2
CCn1c(SCc2ccc(F)cc2)nnc1C1CCN(S(=O)(=O)c2ccc(OC)cc2)CC1 | -4 | -11 | -2.3 | -5 | .
COC(=O)c1c(NC(=O)C2CC2)sc2c1CCCC2 | -7 | 4 | -0.79 | 35* | 40
CCNc1c2c3c(cccc3n(C)c1=O)C(=O)c1ccccc1-2 | 6 | -1 | -9.2* | 11 | 6
SMILES | PostGolgi yeast | E coli WT exp | Cav32 inh | PostGolgi ctrl | tolC growth inh
O=C(c1ccco1)c1nnn(Cc2ccccc2)c1-c1ccccc1 | 12 | -13 | -2.7 | 10 | 37
COCCOC(=O)c1c(C)oc2ccc(OC(=O)c3ccc4c(c3)OCO4)cc12 | -16 | -9 | -0.69 | 8 | 19
CCN(CC)C(=O)Cn1cnc([N+](=O)[O-])n1 | -7 | 6 | 1 | 6 | .
CCCSC1=C(C#N)C(c2ccc(Cl)cc2Cl)CC(=O)N1 (configuration not stated) | -2 | 0 | -0.094 | 37* | 24
Fc1cccc(-c2cc3nc4c(c(N5CCC6(CC5)OCCO6)n3n2)CCCC4)c1 | 9 | -17 | -0.61 | 81* | 28
O=C(Cn1c(=O)oc2ccccc21)N1CCN(c2ccccc2)CC1 | 12 | -8 | 0.38 | 31* | -3
Cc1cc(C)c2cc3c(N)c(C(=O)N4CCc5ccccc5C4)sc3nc2c1 | 7 | -6 | 0.25 | 10 | .
CCCCCn1c(SCCCC)nc2c1c(=O)[nH]c(=O)n2C | -8 | -7 | -2.9 | 33* | 34
C=CCSC1=Nc2sccc2C2=NC(=O)CN12 | -2 | 3 | . | 7 | .
S=C(NC1CCCCC1)N(CCc1nc2ccccc2[nH]1)C1CCCC1 | . | . | -8.3* | . | .

Source: PubChem (several laboratories)
